From ChEMBL document CHEMBL4689842, “EUbOPEN Chemogenomics Library wave 1” (2021)

Assays:
U2OS [1] = test: Incucyte cell viability with U2OS; format: toxicity, cell-based; settings: human, 10 µM, compound concentration 10 uM; note: filed as whole numbers so only -1 and 0 and 1 occur
U2OS [2] = test: Multiplex assay against U2OS; format: toxicity, cell-based; settings: human
Summary of the method: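 Tubulin, mitochondrial-mass and membrane-permeability phenotypes are per cents of healthy-nucleus cells. Cells were gated by CellPathfinder machine learning into Hoechst high-intensity objects or normal cells, normal cells into healthy, pyknosed or fragmented nuclei, and pyknosed cells into mitotic or apoptotic. Before that, live cells stained at seeding with Hoechst33342, BioTracker Green Microtubule Cytoskeleton Dye, MitoTracker Red and Annexin V Alexa Fluor 680 were imaged on a CQ1 microscope at 37°C and 5% CO2 after compound addition.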

[3] = 12 h, 1 µM, compound concentration 1 uM, replicate 1
[4] = 12 h, 1 µM, compound concentration 1 uM, replicate 2
[5] = 12 h, 10 µM, compound concentration 10 uM, replicate 1
[6] = 12 h, 10 µM, compound concentration 10 uM, replicate 2
[7] = 24 h, 1 µM, compound concentration 1 uM, replicate 1
[8] = 24 h, 1 µM, compound concentration 1 uM, replicate 2
[9] = 24 h, 10 µM, compound concentration 10 uM, replicate 1

With `CC(Cc1ccc(O)c(O)c1)C(C)Cc1ccc(O)c(O)c1` (configuration not stated) [NORDIHYDROGUAIARETIC ACID] the “Growth Rate” value (U2OS [1]; 0 h, replicate number 1, timepoint 0 hours) was 0, the “Growth Rate” value (U2OS [1]; 6 h, replicate number 2, timepoint 6 hours) was 0 and the “Growth Rate” value (U2OS [1]; 12 h, replicate number 1, timepoint 12 hours) was 0. For the same molecule, the “Growth Rate” value (U2OS [1]; 18 h, replicate number 1, timepoint 18 hours) was 0, the “Growth Rate” value (U2OS [1]; 24 h, replicate number 1, timepoint 24 hours) was 0 and the “Population Apoptotic (%)” value (U2OS [2]; [3]) was 64%. The “Population Fragmented Nuclei (%)” value (U2OS [2]; [3]) was 11%, the “Population Healthy Nuclei (%)” value (U2OS [2]; [3]) was 75% and the “Population Hoechst High Intensity Objects (%)” value (U2OS [2]; [3]) was 8%. For the same molecule, the “Population Membrane Permeable-Phenotype (%)” value (U2OS [2]; [3]) was 3%, the “Population Mitochondria Different-Phenotype (%)” value (U2OS [2]; [3]) was 8% and the “Population Mitotic Cells (%)” value (U2OS [2]; [3]) was 35%. For the same molecule, the “Population Normal (%)” value (U2OS [2]; [3]) was 91%, the “Population Pyknosed Nuclei (%)” value (U2OS [2]; [3]) was 12% and the “Population Tubulin-Different-Phenotype (%)” value (U2OS [2]; [3]) was 10%. For the same molecule, the “Population Apoptotic (%)” value (U2OS [2]; [4]) was 0%, the “Population Fragmented Nuclei (%)” value (U2OS [2]; [4]) was 3% and the “Population Healthy Nuclei (%)” value (U2OS [2]; [4]) was 93%. For the same molecule, the “Population Hoechst High Intensity Objects (%)” value (U2OS [2]; [4]) was 15%, the “Population Membrane Permeable-Phenotype (%)” value (U2OS [2]; [4]) was 0% and the “Population Mitochondria Different-Phenotype (%)” value (U2OS [2]; [4]) was 1%. The “Population Mitotic Cells (%)” value (U2OS [2]; [4]) was 100%, the “Population Normal (%)” value (U2OS [2]; [4]) was 84% and the “Population Pyknosed Nuclei (%)” value (U2OS [2]; [4]) was 3%. The “Population Tubulin-Different-Phenotype (%)” value (U2OS [2]; [4]) was 25%, the “Population Apoptotic (%)” value (U2OS [2]; [5]) was 35% and the “Population Fragmented Nuclei (%)” value (U2OS [2]; [5]) was 19%. For the same molecule, the “Population Healthy Nuclei (%)” value (U2OS [2]; [5]) was 64%, the “Population Hoechst High Intensity Objects (%)” value (U2OS [2]; [5]) was 14% and the “Population Membrane Permeable-Phenotype (%)” value (U2OS [2]; [5]) was 7%. The “Population Mitochondria Different-Phenotype (%)” value (U2OS [2]; [5]) was 12%, the “Population Mitotic Cells (%)” value (U2OS [2]; [5]) was 64% and the “Population Normal (%)” value (U2OS [2]; [5]) was 85%. The “Population Pyknosed Nuclei (%)” value (U2OS [2]; [5]) was 16%, the “Population Tubulin-Different-Phenotype (%)” value (U2OS [2]; [5]) was 30% and the “Population Apoptotic (%)” value (U2OS [2]; [6]) was 0%. The “Population Fragmented Nuclei (%)” value (U2OS [2]; [6]) was 2%, the “Population Healthy Nuclei (%)” value (U2OS [2]; [6]) was 91% and the “Population Hoechst High Intensity Objects (%)” value (U2OS [2]; [6]) was 6%. For the same molecule, the “Population Membrane Permeable-Phenotype (%)” value (U2OS [2]; [6]) was 2%, the “Population Mitochondria Different-Phenotype (%)” value (U2OS [2]; [6]) was 10% and the “Population Mitotic Cells (%)” value (U2OS [2]; [6]) was 100%. For the same molecule, the “Population Normal (%)” value (U2OS [2]; [6]) was 93%, the “Population Pyknosed Nuclei (%)” value (U2OS [2]; [6]) was 5% and the “Population Tubulin-Different-Phenotype (%)” value (U2OS [2]; [6]) was 38%. For the same molecule, the “Population Apoptotic (%)” value (U2OS [2]; [7]) was 45%, the “Population Fragmented Nuclei (%)” value (U2OS [2]; [7]) was 12% and the “Population Healthy Nuclei (%)” value (U2OS [2]; [7]) was 78%. The “Population Hoechst High Intensity Objects (%)” value (U2OS [2]; [7]) was 7%, the “Population Membrane Permeable-Phenotype (%)” value (U2OS [2]; [7]) was 4% and the “Population Mitochondria Different-Phenotype (%)” value (U2OS [2]; [7]) was 7%. The “Population Mitotic Cells (%)” value (U2OS [2]; [7]) was 54%, the “Population Normal (%)” value (U2OS [2]; [7]) was 92% and the “Population Pyknosed Nuclei (%)” value (U2OS [2]; [7]) was 8%. The “Population Tubulin-Different-Phenotype (%)” value (U2OS [2]; [7]) was 11%, the “Population Apoptotic (%)” value (U2OS [2]; [8]) was 0% and the “Population Fragmented Nuclei (%)” value (U2OS [2]; [8]) was 2%. The “Population Healthy Nuclei (%)” value (U2OS [2]; [8]) was 94%, the “Population Membrane Permeable-Phenotype (%)” value (U2OS [2]; [8]) was 0% and the “Population Mitochondria Different-Phenotype (%)” value (U2OS [2]; [8]) was 8%. The “Population Mitotic Cells (%)” value (U2OS [2]; [8]) was 100%, the “Population Pyknosed Nuclei (%)” value (U2OS [2]; [8]) was 2% and the “Population Tubulin-Different-Phenotype (%)” value (U2OS [2]; [8]) was 23%. For the same molecule, the “Population Apoptotic (%)” value (U2OS [2]; [9]) was 61%, the “Population Fragmented Nuclei (%)” value (U2OS [2]; [9]) was 18% and the “Population Healthy Nuclei (%)” value (U2OS [2]; [9]) was 68%. For the same molecule, the “Population Hoechst High Intensity Objects (%)” value (U2OS [2]; [9]) was 14%.
